The test system of data set [1] is Mus musculus. The data set can be described thus: Drug metabolism in plasma of chimeric mouse transplanted with rat hepatocytes treated with FK3453 at 3 mg/kg, iv as single dose. The data set is classed as ADME, organism-based, Hepatocyte. The arrangement: dose 3 mg/kg, route intravenous. Summed up: (§1)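 Pooled plasma from h-PXB or r-PXB mice after a 3 mg/kg i.v. dose was mixed with an equal volume of acetonitrile and centrifuged. Metabolites were profiled by C18 UPLC with ammonium formate/acetonitrile gradient, UV 254 nm, and Orbitrap MS/MS. Scored as detected or not detected.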

In data set [2] the test system is Mus musculus. The data set is described as follows: Drug metabolism in plasma of chimeric mouse transplanted with human hepatocytes treated with FK3453 at 3 mg/kg, iv as single dose. The data set is classed as ADME, organism-based, Hepatocyte. The arrangement: dose 3 mg/kg, route intravenous. Put shortly:
as §1

Data set [3] is described as follows: Retention time of the compound by UV/mass spectrometry. The class given is physicochemical. Summed up: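 Retention time on Acquity BEH C18 column (1.7 µm, 2.1×100 mm). Mobile phase 5 mM ammonium formate with 5% acetonitrile against acetonitrile, at 0.2 mL/min. Gradient: 100:0 to 2.5 min, linear to 65:35 by 25 min, 10:90 to 27 min. Detection by UV at 254 nm and MS.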

On to `CC(C)n1nc(-c2c(-c3ccccc3)nc(N)[nH]c2=O)ccc1=O`, for which the Drug metabolism result in the data set with Mus musculus [1] and in the data set with Mus musculus [2] was “metabolite_detected” throughout. The same compound showed a Retention_time in data set [3] of 16.5 min.
